Assay results: publication PMC5164959 (Biochemical pharmacology, 2016)
Read-outs that look alike come from different tables or passages of the source.

Assays:
[1] = target: T1, 5-HT2C (Homo sapiens, UniProt P28335); test: Radioligand competition binding assay; conditions: read-out: Ki 5-HT2C; Cheng-Prusoff from best-fit IC50
T1 sequence (P28335 33-458): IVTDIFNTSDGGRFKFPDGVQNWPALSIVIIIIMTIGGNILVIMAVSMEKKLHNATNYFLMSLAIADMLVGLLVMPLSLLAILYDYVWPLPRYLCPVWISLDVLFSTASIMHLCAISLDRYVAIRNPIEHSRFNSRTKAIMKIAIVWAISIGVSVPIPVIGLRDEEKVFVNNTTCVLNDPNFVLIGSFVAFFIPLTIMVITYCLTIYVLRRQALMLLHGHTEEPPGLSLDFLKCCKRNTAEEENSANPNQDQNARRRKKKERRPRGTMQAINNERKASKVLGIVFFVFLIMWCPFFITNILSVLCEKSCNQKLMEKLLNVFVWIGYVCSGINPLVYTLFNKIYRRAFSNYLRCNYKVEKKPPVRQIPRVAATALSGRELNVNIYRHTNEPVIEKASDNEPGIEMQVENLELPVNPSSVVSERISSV

[2] = target: T2, DGKα (Rattus norvegicus, UniProt P51556); test: Kinase assay with HEK 293T cell homogenate over-expressing DGKα; format: biochemical
T2 sequence (P51556 whole entry): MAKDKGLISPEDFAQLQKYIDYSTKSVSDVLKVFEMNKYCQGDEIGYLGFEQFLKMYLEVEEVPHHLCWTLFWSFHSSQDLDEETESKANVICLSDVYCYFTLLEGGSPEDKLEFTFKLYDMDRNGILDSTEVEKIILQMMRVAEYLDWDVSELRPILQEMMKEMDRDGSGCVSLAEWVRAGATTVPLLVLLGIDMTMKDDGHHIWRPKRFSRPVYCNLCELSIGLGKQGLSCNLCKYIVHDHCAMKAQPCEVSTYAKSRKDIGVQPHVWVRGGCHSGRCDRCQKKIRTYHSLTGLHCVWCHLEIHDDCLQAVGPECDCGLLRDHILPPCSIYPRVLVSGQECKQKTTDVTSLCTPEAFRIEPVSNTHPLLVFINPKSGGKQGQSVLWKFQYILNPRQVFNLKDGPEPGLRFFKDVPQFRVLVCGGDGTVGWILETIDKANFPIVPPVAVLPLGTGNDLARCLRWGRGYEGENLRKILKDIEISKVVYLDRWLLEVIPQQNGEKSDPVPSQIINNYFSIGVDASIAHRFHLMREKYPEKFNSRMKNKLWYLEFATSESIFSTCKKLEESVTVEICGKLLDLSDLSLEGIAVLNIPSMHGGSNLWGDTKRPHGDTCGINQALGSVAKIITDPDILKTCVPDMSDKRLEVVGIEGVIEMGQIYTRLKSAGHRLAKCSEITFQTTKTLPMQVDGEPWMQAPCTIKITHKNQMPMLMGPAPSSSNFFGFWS
How it was run: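 Each reaction held 5 μg homogenate protein, 2 mM extruded PC:PS:DAG liposomes (10 mol% dioleoyl, dioctanoyl or stearoyl-arachidonoyl DAG), buffer B, 1 mM DTT, 1 mM CaCl2 and 1 mM [γ32P]-ATP, run 20 min at 30°C. Test compounds came from DMSO stocks. 32P-PA was counted, normalized to GFP lysate and to DMSO control; IC50 from log[inhibitor] versus normalized response.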

[3] = test system: PKC; test: PKC activation: phosphorylation of PKC substrates by western blot in U251 cells; format: cell-based, human; conditions: treatment for 30 min
How it was run: (§1)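 Glioblastoma cells were treated 30 min with 4 or 40 μM test compound or 100 nM PMA, with or without 1 h pretreatment with 500 nM bisindolylmaleimide II. Cleared Triton lysates (50 μg) were run on 8.75% SDS-PAGE and probed with phospho-(Ser) PKC substrate antibody, detected by alkaline phosphatase chemiluminescence. Three independent experiments were quantified.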

[4] = target: 5-HT5A (Homo sapiens, UniProt P47898); test: Radioligand competition binding assay
5-HT5A, sequence (P47898 whole entry, species assumed): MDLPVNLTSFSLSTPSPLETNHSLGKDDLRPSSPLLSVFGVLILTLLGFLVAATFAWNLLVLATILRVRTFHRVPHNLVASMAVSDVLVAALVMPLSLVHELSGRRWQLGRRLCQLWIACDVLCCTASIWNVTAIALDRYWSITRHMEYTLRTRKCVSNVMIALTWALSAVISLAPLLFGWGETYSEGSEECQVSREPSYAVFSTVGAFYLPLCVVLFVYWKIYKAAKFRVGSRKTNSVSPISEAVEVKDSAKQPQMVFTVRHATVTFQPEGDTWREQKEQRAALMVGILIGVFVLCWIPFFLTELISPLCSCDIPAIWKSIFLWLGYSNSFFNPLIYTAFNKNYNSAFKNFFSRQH
How it was run: (§2)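 Run by the NIMH PDSP as radioligand competition binding assays. The primary screen used 10 μM test compound and reported mean percent inhibition of radioligand binding (n=4); above 50% counted as significant. At those receptors, IC50 values came from non-linear regression of competition binding isotherms and were converted to Ki with the Cheng-Prusoff equation.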

[5] = test system: DGKβ; conditions: 30 μM R59022; cited from earlier work
[6] = target: 5-HT1B (Homo sapiens, UniProt P28222); test: Radioligand competition binding assay
5-HT1B, sequence (P28222 whole entry, species assumed): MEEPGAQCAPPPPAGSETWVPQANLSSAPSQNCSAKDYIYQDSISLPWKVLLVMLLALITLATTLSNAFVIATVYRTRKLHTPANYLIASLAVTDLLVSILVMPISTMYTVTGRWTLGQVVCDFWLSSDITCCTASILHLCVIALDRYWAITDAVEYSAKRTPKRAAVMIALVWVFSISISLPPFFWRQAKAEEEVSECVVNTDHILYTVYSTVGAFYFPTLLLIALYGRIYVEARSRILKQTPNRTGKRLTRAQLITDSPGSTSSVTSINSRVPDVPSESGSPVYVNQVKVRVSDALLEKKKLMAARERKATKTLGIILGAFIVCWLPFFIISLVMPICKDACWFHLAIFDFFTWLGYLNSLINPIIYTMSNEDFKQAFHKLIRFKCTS
How it was run: as §2

[7] = target: 5-HT3 (Homo sapiens, UniProt P46098); test: Radioligand competition binding assay; conditions: 10 μM test compound, n=4
5-HT3, sequence (P46098 24-478, species assumed): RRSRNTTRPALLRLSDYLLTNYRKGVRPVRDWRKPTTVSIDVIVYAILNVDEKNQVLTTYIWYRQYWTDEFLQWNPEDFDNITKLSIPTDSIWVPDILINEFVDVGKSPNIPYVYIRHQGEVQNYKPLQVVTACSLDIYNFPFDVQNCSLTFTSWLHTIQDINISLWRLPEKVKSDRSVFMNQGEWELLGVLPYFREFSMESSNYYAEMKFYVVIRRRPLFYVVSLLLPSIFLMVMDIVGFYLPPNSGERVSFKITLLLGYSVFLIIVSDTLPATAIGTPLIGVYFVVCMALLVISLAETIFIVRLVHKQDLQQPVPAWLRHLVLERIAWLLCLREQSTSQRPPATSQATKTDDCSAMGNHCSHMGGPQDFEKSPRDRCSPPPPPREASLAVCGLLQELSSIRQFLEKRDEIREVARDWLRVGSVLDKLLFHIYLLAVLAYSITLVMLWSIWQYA
How it was run: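 Run by the NIMH PDSP as a radioligand competition binding primary screen. Test compounds were applied at 10 μM, and the read-out was mean percent inhibition of radioligand binding (n=4).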

[8] = target: 5-HT7 (Homo sapiens, UniProt P34969); test: Radioligand competition binding assay
5-HT7, sequence (P34969 whole entry, species assumed): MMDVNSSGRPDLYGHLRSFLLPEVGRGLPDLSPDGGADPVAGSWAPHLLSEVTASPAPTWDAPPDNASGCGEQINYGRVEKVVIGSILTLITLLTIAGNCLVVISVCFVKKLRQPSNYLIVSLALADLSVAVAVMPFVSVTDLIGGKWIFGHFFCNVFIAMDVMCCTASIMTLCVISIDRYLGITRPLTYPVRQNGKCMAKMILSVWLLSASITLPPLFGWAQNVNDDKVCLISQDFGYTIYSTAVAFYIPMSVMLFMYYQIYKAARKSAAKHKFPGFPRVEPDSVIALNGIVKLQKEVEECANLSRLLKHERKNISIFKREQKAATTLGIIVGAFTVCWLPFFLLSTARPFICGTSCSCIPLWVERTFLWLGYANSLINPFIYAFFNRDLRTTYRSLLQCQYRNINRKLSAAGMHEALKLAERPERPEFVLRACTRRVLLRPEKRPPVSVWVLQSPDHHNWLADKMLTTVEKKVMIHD
How it was run: as §2

[9] = target: DGKθ (Homo sapiens, UniProt P52824); test: Kinase assay with HEK 293T cell homogenate over-expressing DGKθ; format: biochemical; conditions: 20 μM inhibitor, dioleoyl DAG liposomes
DGKθ, sequence (P52824 whole entry): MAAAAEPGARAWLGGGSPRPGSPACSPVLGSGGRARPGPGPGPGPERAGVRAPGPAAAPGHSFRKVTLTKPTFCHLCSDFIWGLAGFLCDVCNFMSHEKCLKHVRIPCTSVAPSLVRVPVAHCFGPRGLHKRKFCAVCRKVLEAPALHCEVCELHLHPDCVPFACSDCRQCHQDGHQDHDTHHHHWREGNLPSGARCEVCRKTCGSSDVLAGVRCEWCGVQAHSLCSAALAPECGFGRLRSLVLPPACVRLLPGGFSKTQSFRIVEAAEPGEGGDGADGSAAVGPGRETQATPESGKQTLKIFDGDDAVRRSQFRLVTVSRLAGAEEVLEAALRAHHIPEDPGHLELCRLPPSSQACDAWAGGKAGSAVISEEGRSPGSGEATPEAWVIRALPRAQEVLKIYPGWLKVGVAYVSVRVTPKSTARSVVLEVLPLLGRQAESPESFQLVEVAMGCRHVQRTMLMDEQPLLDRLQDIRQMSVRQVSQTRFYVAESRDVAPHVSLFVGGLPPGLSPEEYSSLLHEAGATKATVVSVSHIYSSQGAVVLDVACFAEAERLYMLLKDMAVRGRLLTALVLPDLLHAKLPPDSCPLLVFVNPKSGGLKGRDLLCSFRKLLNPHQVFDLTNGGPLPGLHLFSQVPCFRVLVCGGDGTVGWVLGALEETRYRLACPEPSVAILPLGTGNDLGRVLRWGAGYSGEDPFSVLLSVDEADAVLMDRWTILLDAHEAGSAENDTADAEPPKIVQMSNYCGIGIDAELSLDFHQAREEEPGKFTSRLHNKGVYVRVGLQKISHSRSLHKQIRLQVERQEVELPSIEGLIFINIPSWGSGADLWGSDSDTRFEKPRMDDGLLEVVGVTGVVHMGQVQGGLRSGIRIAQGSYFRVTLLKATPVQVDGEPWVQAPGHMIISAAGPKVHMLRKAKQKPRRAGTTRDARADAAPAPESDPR
How it was run: (§3)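 Reactions without CaCl2 contained 5 μg homogenate, 2 mM liposomes (10 mol% dioleoyl DAG, 40 mol% PS, 50 mol% PC), buffer B, 1 mM DTT and [γ32P]-ATP, 20 min at 30°C. Test compound was added from DMSO. Extracted 32P-lipid was counted, GFP-lysate normalized, and expressed as percent of DMSO control.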

[10] = target: T2, DGKα; test: Kinase assay with purified DGKα and PC:DAG:PS liposomes; format: biochemical; conditions: for Vmax (ATP): ATP-dependent activity; for Vmax (DAG): DAG-dependent activity; for Decrease of Vmax of purified DGKα: 0.5 mol% drug
How it was run: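 Rat FLAG-DGKα was expressed in HeLa cells by adenovirus (72 h) and purified on FLAG M2 beads. Reactions contained buffer B (MOPS pH 7.5), 1 mM CaCl2, 1 mM DTT and 4.75 mM PC:PS:DAG liposomes (5 mol% DAG), with test compound built into the liposomes at 0.5 or 2.0 mol% or added from DMSO. Reactions with [γ32P]-ATP ran 15 min at 25°C. Km and Vmax came from Michaelis-Menten non-linear regression.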

[11] = target: DGKδ (Homo sapiens, UniProt Q16760); test: Kinase assay with HEK 293T cell homogenate over-expressing DGKδ; format: biochemical; conditions: 20 μM inhibitor, dioleoyl DAG liposomes
DGKδ, sequence (Q16760 1-1170 isoform Q16760-2): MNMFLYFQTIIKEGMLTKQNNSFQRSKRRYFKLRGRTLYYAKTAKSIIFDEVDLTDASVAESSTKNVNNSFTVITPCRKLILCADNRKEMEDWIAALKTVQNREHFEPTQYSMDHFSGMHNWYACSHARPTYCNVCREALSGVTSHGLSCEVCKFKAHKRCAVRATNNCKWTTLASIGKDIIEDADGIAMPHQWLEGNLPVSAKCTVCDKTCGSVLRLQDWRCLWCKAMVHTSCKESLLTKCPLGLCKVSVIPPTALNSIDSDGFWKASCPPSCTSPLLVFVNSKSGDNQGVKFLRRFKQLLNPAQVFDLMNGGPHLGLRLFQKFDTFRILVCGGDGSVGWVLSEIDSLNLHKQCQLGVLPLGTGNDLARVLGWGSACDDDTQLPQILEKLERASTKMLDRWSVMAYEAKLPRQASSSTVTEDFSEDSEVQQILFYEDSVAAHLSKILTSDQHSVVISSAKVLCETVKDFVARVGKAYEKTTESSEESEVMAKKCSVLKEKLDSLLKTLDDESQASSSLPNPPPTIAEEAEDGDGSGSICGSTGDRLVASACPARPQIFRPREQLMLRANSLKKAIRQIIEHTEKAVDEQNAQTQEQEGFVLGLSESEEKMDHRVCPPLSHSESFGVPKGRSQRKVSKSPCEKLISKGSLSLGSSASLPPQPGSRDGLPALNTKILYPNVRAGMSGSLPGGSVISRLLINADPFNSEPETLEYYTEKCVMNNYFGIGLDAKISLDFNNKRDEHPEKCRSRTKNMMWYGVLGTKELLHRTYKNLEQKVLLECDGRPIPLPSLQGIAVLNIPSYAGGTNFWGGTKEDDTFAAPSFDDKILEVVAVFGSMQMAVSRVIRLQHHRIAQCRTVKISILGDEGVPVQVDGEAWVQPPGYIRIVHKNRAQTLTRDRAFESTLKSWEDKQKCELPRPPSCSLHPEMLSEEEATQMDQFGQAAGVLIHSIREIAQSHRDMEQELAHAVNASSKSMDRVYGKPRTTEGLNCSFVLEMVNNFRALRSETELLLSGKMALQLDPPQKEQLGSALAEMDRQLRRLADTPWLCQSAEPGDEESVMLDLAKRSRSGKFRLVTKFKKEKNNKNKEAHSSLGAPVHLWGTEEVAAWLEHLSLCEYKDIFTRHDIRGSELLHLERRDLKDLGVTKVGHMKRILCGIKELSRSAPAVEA
How it was run: as §3

[12] = test system: PKC; test: PKC activation: phosphorylation of PKC substrates by western blot in U87 cells; format: cell-based, human; conditions: treatment for 30 min
How it was run: as §1

[13] = target: DGKβ (Rattus norvegicus, UniProt P49621); test: Kinase assay with HEK 293T cell homogenate over-expressing DGKβ; format: biochemical; conditions: 20 μM inhibitor, dioleoyl DAG liposomes
How it was run: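 Reactions contained 5 μg homogenate, 2 mM liposomes (10 mol% dioleoyl DAG, 40 mol% PS, 50 mol% PC), buffer B, 1 mM DTT, 1 mM CaCl2 and [γ32P]-ATP, 20 min at 30°C. Test compound was added from DMSO. Organic-phase 32P was counted and expressed as percent of DMSO control after subtracting the GFP-lysate background.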

[14] = test system: 5-HTRs; test: Agonist functional assays at 5 serotonin receptors; format: cell-based; conditions: 5 receptors where low Ki values were observed; data not shown

**Q.** What does the source list for Cc1nc2sccn2c(=O)c1CCN1CCC(=C(c2ccccc2)c2ccc(F)cc2)CC1 [R59022]?
**A.** Ki [1]: 0.8 nM; Activity of DGKα, percent of control ([2]; 20 μM inhibitor, liposomes with dioleoyl DAG, cell homogenate): decreased by about half; Potency against DGKα with other DAG species ([2]; 20 μM, liposomes containing dioctanoyl or stearoyl arachidonoyl DAG): similarly potent; IC50 ([2]; read-out: IC50 for DGKα, cell homogenate, 1 mM ATP, 10 mol% DAG): ~25000 nM; Activation of PKC [3]: not in U251 cells; Percent Inhibition of Binding 5-HT5A ([4]; 10 μM test compound, n=4): 92.0%; Ki ([4]; read-out: Ki 5-HT5A, Cheng-Prusoff from best-fit IC50): 18 nM; Inhibition of DGKβ [5]: did not inhibit; Percent Inhibition of Binding 5-HT1B ([6]; 10 μM test compound, n=4): 83.5%; Ki ([6]; read-out: Ki 5-HT1B, Cheng-Prusoff from best-fit IC50): 656 nM; Percent Inhibition of Binding 5-HT3 [7]: 10.9%; Percent Inhibition of Binding 5-HT7 ([8]; 10 μM test compound, n=4): 98.5%; Ki ([8]; read-out: Ki 5-HT7, Cheng-Prusoff from best-fit IC50): 14.2 nM; Activity of DGKθ, percent of control [9]: not detectably inhibited; Vmax (ATP) ([10]; 0.5 mol% drug in liposomes, 5 mol% DAG): 32 ± 1 nmol/min/mg; Vmax (DAG) ([10]; 0.5 mol% drug in liposomes, 1 mM ATP): 22 ± 1 nmol/min/mg; Decrease of Vmax of purified DGKα ([10]; in the context of ATP): 25%; Decrease of Vmax of purified DGKα ([10]; in the context of DAG): 40%; Vmax (ATP) ([10]; 2.0 mol% drug in liposomes, 5 mol% DAG): 20 ± 1 ^† nmol/min/mg; Vmax (DAG) ([10]; 2.0 mol% drug in liposomes, 1 mM ATP): 16 ± 1.5 nmol/min/mg; Km ([10]; read-out: Km^app (ATP), 0.5 mol% drug in liposomes, 5 mol% DAG): 50 ± 10 µM; Km ([10]; read-out: Km^app (ATP), 2.0 mol% drug in liposomes, 5 mol% DAG): 30 ± 10 µM; Km ([10]; read-out: Km^app (DAG), 0.5 mol% drug in liposomes, 1 mM ATP): 110 ± 20 µM; Km ([10]; read-out: Km^app (DAG), 2.0 mol% drug in liposomes, 1 mM ATP): 100 ± 20 µM; Activity of DGKδ, percent of control [11]: not detectably inhibited; Activation of PKC [12]: activate PKC; Activity of DGKβ, percent of control [13]: not detectably inhibited; Agonist activity at 5-HTRs [14]: very low to no activity
